# Experimental data collected from several papers.
# Lines come from different studies, so protocols differ.
# ABL1 H396P phosphorylated: Tyrosine-protein kinase ABL1, phosphorylated (ABL1, Homo sapiens, UniProt P00519, H396P)
# ABL1 Q252H non-phosphorylated: Tyrosine-protein kinase ABL1, non-phosphorylated (ABL1, Homo sapiens, UniProt P00519, Q252H)
# ABL1 T315I phosphorylated: Tyrosine-protein kinase ABL1, phosphorylated (ABL1, Homo sapiens, UniProt P00519, T315I)
# ABL1 H396P non-phosphorylated: Tyrosine-protein kinase ABL1, non-phosphorylated (ABL1, Homo sapiens, UniProt P00519, H396P)
# ABL1 phosphorylated: Tyrosine-protein kinase ABL1, phosphorylated (ABL1, Homo sapiens, UniProt P00519)
# ABL1 Y253F: Tyrosine-protein kinase ABL1 (ABL1, Homo sapiens, UniProt P00519, Y253F)
# ABL1 F317I phosphorylated: Tyrosine-protein kinase ABL1, phosphorylated (ABL1, Homo sapiens, UniProt P00519, F317I)
# ABL1 Y253F phosphorylated: Tyrosine-protein kinase ABL1, phosphorylated (ABL1, Homo sapiens, UniProt P00519, Y253F)
# ABL1 T315I non-phosphorylated: Tyrosine-protein kinase ABL1, non-phosphorylated (ABL1, Homo sapiens, UniProt P00519, T315I)
# ABL1 E255K phosphorylated: Tyrosine-protein kinase ABL1, phosphorylated (ABL1, Homo sapiens, UniProt P00519, E255K)
SMILES,target,read-out,method,tested at,remaining binding [%]
CN(CCCC(F)(F)F)c1nccc(-c2cnn3ncccc23)n1,"Tyrosine-protein kinase ABL1 (ABL1, Homo sapiens, UniProt P00519, Q252H)",binding,,1 µM,100
c1cncc(-c2cccc(Nc3nccc(NC4CCCCC4)n3)c2)c1,ABL1 H396P phosphorylated,binding,competition with immobilised ligand,10 µM,29
N[C@H]1CCN(c2nccc(-c3cnn4ncccc34)n2)C1,"Tyrosine-protein kinase ABL1 (ABL1, Homo sapiens, UniProt P00519, H396P)",binding,,1 µM,58
CNC(=O)[C@@H]1CC[C@@H](n2c(-c3ccc4cnccc4c3)nc3ccc(C(=O)NCc4cccc(C(N)=O)c4)cc32)C1,ABL1 Q252H non-phosphorylated,binding,competition with immobilised ligand,1 µM,87
O=C(NCCCN1CCOCC1)c1ccc(Nc2ncc(Cl)c(-c3ccc(Cl)s3)n2)cc1,ABL1 T315I phosphorylated,binding,competition with immobilised ligand,1 µM,2.5
O=C(Nc1c[nH]nc1C(=O)NC1CCNCC1)c1cc(F)cc(F)c1,ABL1 H396P non-phosphorylated,binding,competition with immobilised ligand,1 µM,90
C=CC(=O)N1CCC(C(=O)NCC(=O)N2CCN(c3nc(-c4cnc(N)nc4C(F)F)nc(N4CCOCC4)n3)CC2)CC1,ABL1 H396P non-phosphorylated,binding,competition with immobilised ligand,1 µM,94
Cc1cnc(Nc2ccc(C(=O)N3CCC(N4CCCC4)CC3)cc2)nc1-c1cc2ccccc2s1,ABL1 phosphorylated,binding,competition with immobilised ligand,1 µM,1.6
CN(C)c1nccc(-c2cnc3ncccn23)n1,ABL1 Y253F,binding,,1 µM,41
COc1cnc(Nc2cccc(S(N)(=O)=O)c2)nc1N1CCN(c2ccccc2)C(=O)C1,"Tyrosine-protein kinase ABL1, phosphorylated (ABL1, Homo sapiens, UniProt P00519, M351T)",binding,competition with immobilised ligand,1 µM,84
O=C(c1ccc(Nc2ncc(Cl)c(-c3ccc(Cl)s3)n2)cc1)N1CCC(N2CCCC2)CC1,ABL1 F317I phosphorylated,binding,competition with immobilised ligand,1 µM,87
Nc1ncc2c(n1)-c1c([nH]c3ccc(C#CC4CC4)cc13)CCCC2,"Tyrosine-protein kinase ABL1, non-phosphorylated (ABL1, Homo sapiens, UniProt P00519, F317I)",binding,competition with immobilised ligand,1 µM,84
O=C(NCCCN1CCOCC1)c1ccc(Nc2nccc(-c3cc4ccccc4s3)n2)cc1,ABL1 H396P phosphorylated,binding,competition with immobilised ligand,1 µM,61
COc1cnc(Nc2cccc(S(N)(=O)=O)c2)nc1N1CCN(c2ccccc2)CC1,ABL1 Y253F phosphorylated,binding,competition with immobilised ligand,1 µM,73
CC1=C(C#N)C(c2ccc3c(c2)c(NC(=O)c2ccccc2C)nn3C)C(C#N)=C(C)N1,ABL1 H396P non-phosphorylated,cell-free assay,competition with immobilised ligand,1 µM,100
O=C(c1ccc(Nc2ncc(Cl)c(-c3cc4ccccc4s3)n2)cc1)N1CCC(N2CCCC2)CC1,ABL1 Q252H non-phosphorylated,binding,competition with immobilised ligand,1 µM,7.5
CNC(=O)Nc1ccc2c(c1)[C@@]1(CC2)OC(=O)N(CC(=O)N(Cc2ccc(F)cc2)[C@@H](C)C(F)(F)F)C1=O,ABL1 T315I phosphorylated,cell-free assay,competition with immobilised ligand,1 µM,87
O=C(NCC1CCOCC1)c1n[nH]cc1NC(=O)c1c(F)cccc1F,ABL1 Y253F phosphorylated,binding,competition with immobilised ligand,1 µM,86
C[C@@H](c1ccc(-n2cnc3c(N)ncnc32)cc1)N1CCc2nn(C)c(Cc3ccccc3)c2C1=O,"Tyrosine-protein kinase ABL1, phosphorylated (ABL1, Homo sapiens, UniProt P00519, F317L)",binding,competition with immobilised ligand,0.1 µM,49
C[C@@H]1CN(c2cc(-c3nn(C)c4ccc(OC5(C)CC5)cc34)ncn2)C[C@H](C)O1,ABL1 T315I non-phosphorylated,cell-free assay,competition with immobilised ligand,1 µM,73
CC1CCCN1c1nccc(-c2cnn3ncccc23)n1 (stereo not shown),"Tyrosine-protein kinase ABL1 (ABL1, Homo sapiens, UniProt P00519, T315I)",binding,,1 µM,100
CN([C@@H]1CCc2c(CC(=O)O)c3cc(S(C)(=O)=O)ccc3n2C1)S(=O)(=O)c1ccc(F)cc1,ABL1 H396P non-phosphorylated,cell-free assay,competition with immobilised ligand,1 µM,55
O=C(c1ccc(Nc2nccc(-c3cc4ccccc4s3)n2)cc1)N1CCC(N2CCCC2)CC1,"Tyrosine-protein kinase ABL1, phosphorylated (ABL1, Homo sapiens, UniProt P00519, Q252H)",binding,competition with immobilised ligand,1 µM,6.4
O=C(Nc1cccnn1)N1CC(C/C=C/c2cncc(Oc3ccc(C(F)(F)F)cn3)n2)C1,ABL1 F317I phosphorylated,cell-free assay,competition with immobilised ligand,1 µM,67
CN(C)c1nccc(-c2cnn3ncccc23)n1,ABL1 phosphorylated,binding,,1 µM,96
CN1CCN(c2cnc3c(C4CCN(C(=O)c5ccc(OC(F)(F)F)cc5N)CC4)ncnc3c2)CC1,ABL1 E255K phosphorylated,binding,competition with immobilised ligand,1 µM,98
COc1ccnn2ncc(-c3ccnc(N(C)C)n3)c12,ABL1 Y253F,binding,,1 µM,79
O=C1NC(c2ccccn2)Sc2ccccc21 (stereo not shown),ABL1 E255K phosphorylated,binding,competition with immobilised ligand,1 µM,77
CCN1CCN(Cc2ccc(C(=O)Nc3ccc(C)c(Oc4ccc5c(c4)CC(=O)N5)c3)cc2C(F)(F)F)CC1,ABL1 H396P non-phosphorylated,binding,competition with immobilised ligand,1 µM,0.35
O=C(NS(=O)(=O)c1ccc(NCC2CCOCC2)c([N+](=O)[O-])c1)c1ccc(N2CCN(Cc3ccc(C(F)(F)F)cc3-c3ccc(Cl)cc3)CC2)cc1Oc1cnc2[nH]ccc2c1,ABL1 F317I phosphorylated,binding,,1 µM,100
COc1ncc2cc3ccccc3nc2c1C#N,ABL1 T315I non-phosphorylated,cell-free assay,competition with immobilised ligand,5 µM,100
